Experiments:
CYP1A1 [1] = target: T1, CYP1A1 (Homo sapiens, UniProt P04798); experiment: Inhibition of recombinant human CYP1A1 expressed in baker's yeast-derived microsomes (Sacchrosomes) at 10 uM using 7-ethoxyresorufin substrate by EROD assay relative to control; conditions: probe 7-ethoxyresorufin
T1 sequence (P04798 whole entry): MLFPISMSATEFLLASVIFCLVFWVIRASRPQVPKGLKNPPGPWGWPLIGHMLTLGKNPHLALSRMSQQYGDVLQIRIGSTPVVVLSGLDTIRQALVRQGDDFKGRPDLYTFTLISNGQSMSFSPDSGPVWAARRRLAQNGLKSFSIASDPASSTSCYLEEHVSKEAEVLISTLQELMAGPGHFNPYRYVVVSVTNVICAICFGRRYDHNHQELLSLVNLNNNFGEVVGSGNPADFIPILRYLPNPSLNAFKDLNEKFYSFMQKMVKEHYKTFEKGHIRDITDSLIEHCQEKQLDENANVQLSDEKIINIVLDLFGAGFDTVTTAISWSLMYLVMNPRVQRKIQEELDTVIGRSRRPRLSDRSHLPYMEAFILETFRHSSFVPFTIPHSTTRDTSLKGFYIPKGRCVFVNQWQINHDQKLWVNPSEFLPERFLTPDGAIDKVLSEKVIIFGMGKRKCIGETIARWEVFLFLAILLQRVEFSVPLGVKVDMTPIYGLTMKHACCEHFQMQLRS
Procedure, shortened: (§1)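 Yeast microsomes carrying recombinant CYP (Sacchrosomes). Substrates per isoform are 7-ethoxyresorufin, 3-cyano-7-ethoxycoumarin, EOMCC or dibenzylfluorescein, read as endpoint fluorescence. Background from compound-only wells without enzyme is subtracted. Independent triplicate runs; α-naphthoflavone positive control.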

CYP1A2 = target: T2, CYP1A2 (Homo sapiens, UniProt P05177); experiment: Inhibition of recombinant human CYP1A2 expressed in baker's yeast-derived microsomes (Sacchrosomes) at 10 uM using 3-cyano-7-ethoxycoumarin substrate by EROD assay relative to control; type: ADME; conditions: probe 3-cyano-7-ethoxycoumarin; procedure, shortened: as §1
T2 sequence (P05177 whole entry): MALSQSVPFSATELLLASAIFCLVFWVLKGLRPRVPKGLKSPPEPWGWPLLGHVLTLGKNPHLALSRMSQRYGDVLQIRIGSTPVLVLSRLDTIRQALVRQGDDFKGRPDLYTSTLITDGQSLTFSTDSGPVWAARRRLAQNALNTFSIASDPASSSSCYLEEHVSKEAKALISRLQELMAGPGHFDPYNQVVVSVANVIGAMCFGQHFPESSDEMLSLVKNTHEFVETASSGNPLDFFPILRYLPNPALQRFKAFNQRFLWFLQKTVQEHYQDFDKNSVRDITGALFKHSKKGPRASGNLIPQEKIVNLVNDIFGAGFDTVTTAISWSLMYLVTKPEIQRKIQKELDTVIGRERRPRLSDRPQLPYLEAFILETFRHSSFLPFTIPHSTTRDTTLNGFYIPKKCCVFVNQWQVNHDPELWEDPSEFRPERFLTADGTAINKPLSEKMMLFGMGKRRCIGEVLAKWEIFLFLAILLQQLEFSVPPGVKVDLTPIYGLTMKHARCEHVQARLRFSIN

CYP1B1 = target: T3, CYP1B1 (Homo sapiens, UniProt Q16678); experiment: Inhibition of recombinant human CYP1B1 expressed in baker's yeast-derived microsomes (Sacchrosomes) at 10 uM using 7-ethoxyresorufin substrate by EROD assay relative to control; type: ADME; conditions: probe 7-ethoxyresorufin
T3 sequence (Q16678 whole entry): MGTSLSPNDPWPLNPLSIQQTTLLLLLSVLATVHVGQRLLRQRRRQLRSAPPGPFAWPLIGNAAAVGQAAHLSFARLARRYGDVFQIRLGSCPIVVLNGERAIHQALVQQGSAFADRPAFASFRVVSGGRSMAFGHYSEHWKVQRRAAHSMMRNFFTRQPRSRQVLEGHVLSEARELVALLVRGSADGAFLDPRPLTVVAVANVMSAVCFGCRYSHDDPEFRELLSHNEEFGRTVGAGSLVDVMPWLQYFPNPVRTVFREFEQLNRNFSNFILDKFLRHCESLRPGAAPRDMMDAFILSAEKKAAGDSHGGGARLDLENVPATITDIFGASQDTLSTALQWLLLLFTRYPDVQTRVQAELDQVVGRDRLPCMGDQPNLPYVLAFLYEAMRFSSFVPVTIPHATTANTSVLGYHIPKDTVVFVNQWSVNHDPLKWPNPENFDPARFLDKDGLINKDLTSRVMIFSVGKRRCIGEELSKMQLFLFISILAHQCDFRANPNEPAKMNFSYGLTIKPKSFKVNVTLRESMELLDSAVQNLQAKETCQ
Procedure, shortened: as §1, with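 “(Sacchrosomes). […]” for “(Sacchrosomes).”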

CYP2D6 = CYP2D6 (Homo sapiens, UniProt P10635); experiment: Inhibition of recombinant human CYP2D6 expressed in baker's yeast-derived microsomes (Sacchrosomes) at 10 uM using 7-ethoxy-methyloxy-3-cyanocoumarin substrate by EROD assay relative to control; type: ADME; conditions: probe 7-ethoxy-methyloxy-3-cyanocoumarin
Chain of CYP2D6 (P10635 whole entry): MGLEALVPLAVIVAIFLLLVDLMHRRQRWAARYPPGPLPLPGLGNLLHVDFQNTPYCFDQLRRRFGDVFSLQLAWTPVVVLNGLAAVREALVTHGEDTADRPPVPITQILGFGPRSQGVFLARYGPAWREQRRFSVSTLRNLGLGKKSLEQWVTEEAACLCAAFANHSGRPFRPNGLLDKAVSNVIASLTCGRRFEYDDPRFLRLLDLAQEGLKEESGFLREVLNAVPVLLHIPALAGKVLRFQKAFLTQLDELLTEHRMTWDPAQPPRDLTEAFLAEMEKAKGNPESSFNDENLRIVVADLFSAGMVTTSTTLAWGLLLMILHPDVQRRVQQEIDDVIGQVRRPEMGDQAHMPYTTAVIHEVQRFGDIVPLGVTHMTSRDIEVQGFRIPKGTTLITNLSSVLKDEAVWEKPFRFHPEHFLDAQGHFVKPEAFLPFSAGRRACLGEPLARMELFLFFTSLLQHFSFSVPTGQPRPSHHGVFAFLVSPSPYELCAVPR
Procedure, shortened: as §1, with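 “(Sacchrosomes). […]” for “(Sacchrosomes).”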

CYP3A4 = CYP3A4 (Homo sapiens, UniProt P08684); experiment: Inhibition of recombinant human CYP3A4 expressed in baker's yeast-derived microsomes (Sacchrosomes) at 10 uM using dibenzylfluorescein substrate by EROD assay relative to control; type: ADME; conditions: probe dibenzylfluorescein
Chain of CYP3A4 (P08684 whole entry): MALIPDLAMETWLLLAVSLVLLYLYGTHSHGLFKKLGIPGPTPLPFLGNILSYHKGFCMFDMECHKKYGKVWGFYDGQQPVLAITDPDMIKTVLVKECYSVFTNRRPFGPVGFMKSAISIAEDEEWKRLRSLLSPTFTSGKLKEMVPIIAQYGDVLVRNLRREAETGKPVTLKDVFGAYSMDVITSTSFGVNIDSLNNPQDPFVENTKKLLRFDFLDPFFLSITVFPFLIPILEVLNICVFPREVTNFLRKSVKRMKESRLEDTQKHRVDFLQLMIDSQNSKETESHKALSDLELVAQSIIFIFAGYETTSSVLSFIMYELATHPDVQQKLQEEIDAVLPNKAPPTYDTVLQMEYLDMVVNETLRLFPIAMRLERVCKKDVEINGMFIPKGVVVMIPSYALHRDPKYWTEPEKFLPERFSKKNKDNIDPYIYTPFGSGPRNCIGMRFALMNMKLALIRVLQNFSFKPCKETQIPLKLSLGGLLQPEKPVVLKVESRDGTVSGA
Procedure, shortened: as §1, with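 “(Sacchrosomes). […]” for “(Sacchrosomes).”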

CYP2C9 = CYP2C9 (Homo sapiens, UniProt P11712); experiment: Inhibition of recombinant human CYP2C9 expressed in baker's yeast-derived microsomes (Sacchrosomes) at 10 uM using 3-cyano-7-ethoxycoumarin substrate by EROD assay relative to control; type: ADME; conditions: probe 3-cyano-7-ethoxycoumarin
Chain of CYP2C9 (P11712 whole entry): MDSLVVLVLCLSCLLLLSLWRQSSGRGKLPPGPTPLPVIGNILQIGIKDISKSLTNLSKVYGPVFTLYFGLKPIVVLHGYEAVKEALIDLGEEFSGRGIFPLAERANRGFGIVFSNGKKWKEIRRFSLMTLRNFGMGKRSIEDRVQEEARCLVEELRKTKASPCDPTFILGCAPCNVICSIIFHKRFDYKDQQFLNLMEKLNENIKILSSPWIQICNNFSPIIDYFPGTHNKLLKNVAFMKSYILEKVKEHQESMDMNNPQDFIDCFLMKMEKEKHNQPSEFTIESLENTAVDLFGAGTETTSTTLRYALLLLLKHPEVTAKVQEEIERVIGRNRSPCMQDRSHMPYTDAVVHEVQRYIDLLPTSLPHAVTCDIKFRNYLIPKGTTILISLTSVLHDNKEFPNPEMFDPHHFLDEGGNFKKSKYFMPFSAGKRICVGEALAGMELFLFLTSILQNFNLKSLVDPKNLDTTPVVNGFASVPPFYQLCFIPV
Procedure, shortened: as §1, with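 “(Sacchrosomes). […]” for “(Sacchrosomes).”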

CYP2C19 = CYP2C19 (Homo sapiens, UniProt P33261); experiment: Inhibition of recombinant human CYP2C19 expressed in baker's yeast-derived microsomes (Sacchrosomes) at 10 uM using 3-cyano-7-ethoxycoumarin substrate by EROD assay relative to control; type: ADME; conditions: probe 3-cyano-7-ethoxycoumarin
Chain of CYP2C19 (P33261 whole entry): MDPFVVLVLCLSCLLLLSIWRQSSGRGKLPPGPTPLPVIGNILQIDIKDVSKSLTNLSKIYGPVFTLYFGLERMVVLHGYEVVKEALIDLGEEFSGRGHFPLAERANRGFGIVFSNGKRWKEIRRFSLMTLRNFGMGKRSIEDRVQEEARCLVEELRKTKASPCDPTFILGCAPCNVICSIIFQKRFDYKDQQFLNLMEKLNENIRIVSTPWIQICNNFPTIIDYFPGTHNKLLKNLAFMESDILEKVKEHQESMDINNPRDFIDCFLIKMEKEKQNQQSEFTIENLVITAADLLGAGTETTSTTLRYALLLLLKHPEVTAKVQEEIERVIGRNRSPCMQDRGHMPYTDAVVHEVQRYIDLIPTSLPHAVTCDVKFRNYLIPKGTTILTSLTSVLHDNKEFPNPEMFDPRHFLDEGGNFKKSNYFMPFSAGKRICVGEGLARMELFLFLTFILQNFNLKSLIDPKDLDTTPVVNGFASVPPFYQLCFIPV
Procedure, shortened: as §1, with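 “(Sacchrosomes). […]” for “(Sacchrosomes).”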

CYP1A1 [2] = target: T1, CYP1A1; experiment: Inhibition of human recombinant CYP1A1 expressed in HEK293 cells at 10 uM using 7-ethoxyresorufin substrate preincubated for 30 mins followed by substrate addition and measured after 60 mins by fluorescence assay relative to control; type: cell-based; conditions: HEK293 cells expressing human recombinant CYP1A1, probe 7-ethoxyresorufin
Procedure, shortened: (§2)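 HEK293 cells adapted to suspension and transiently transfected with pcDNA3.1 plasmids carrying the individual CYP; 100×10^3 cells per well in triplicate. […] Fluorogenic substrate is then added at 5 μM and fluorescence read for 60 min.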

Cytochrome P450 1A1 = target: T4, Cytochrome P450 1A1 (Homo sapiens, UniProt P04798); experiment: Inhibition of human recombinant CYP1A1 expressed in HEK293 cells using 7-ethoxyresorufin substrate preincubated for 30 mins followed by substrate addition and measured after 60 mins by fluorescence assay relative to control; type: cell-based; procedure, shortened: as §2
T4 sequence (P04798 whole entry): T1 sequence (P04798 whole entry)

Cytochrome P450 1A2 = target: T5, Cytochrome P450 1A2 (Homo sapiens, UniProt P05177); experiment: Inhibition of human recombinant CYP1A2 expressed in HEK293 cells using 3-cyano-7-ethoxycoumarin substrate preincubated for 30 mins followed by substrate addition and measured after 60 mins by fluorescence assay relative to control; type: ADME, cell-based; procedure, shortened: as §2
T5 sequence (P05177 whole entry): T2 sequence (P05177 whole entry)

Cytochrome P450 1B1 = target: T6, Cytochrome P450 1B1 (Homo sapiens, UniProt Q16678); experiment: Inhibition of human recombinant CYP1B1 expressed in HEK293 cells using 7-ethoxyresorufin substrate substrate preincubated for 30 mins followed by substrate addition and measured after 60 mins by fluorescence assay relative to control; type: ADME, cell-based; procedure, shortened: as §2
T6 sequence (Q16678 whole entry): T3 sequence (Q16678 whole entry)

Cytochrome P450 2D6 = Cytochrome P450 2D6 (Homo sapiens, UniProt P10635); experiment: Inhibition of human recombinant CYP2D6 expressed in HEK293 cells using 7-ethoxy-methyloxy-3-cyanocoumarin substrate substrate preincubated for 30 mins followed by substrate addition and measured after 60 mins by fluorescence assay relative to control; type: ADME, cell-based; procedure, shortened: as §2
Chain of Cytochrome P450 2D6 (P10635 whole entry): as the sequence (P10635 whole entry) above

Cytochrome P450 2C9 = Cytochrome P450 2C9 (Homo sapiens, UniProt P11712); experiment: Inhibition of human recombinant CYP2C9 expressed in HEK293 cells using 3-cyano-7-ethoxycoumarin substrate substrate preincubated for 30 mins followed by substrate addition and measured after 60 mins by fluorescence assay relative to control; type: ADME, cell-based; procedure, shortened: as §2
Chain of Cytochrome P450 2C9 (P11712 whole entry): as the sequence (P11712 whole entry) above

Cytochrome P450 2C19 = Cytochrome P450 2C19 (Homo sapiens, UniProt P33261); experiment: Inhibition of human recombinant CYP2C19 expressed in HEK293 cells using 3-cyano-7-ethoxycoumarin substrate substrate preincubated for 30 mins followed by substrate addition and measured after 60 mins by fluorescence assay relative to control; type: ADME, cell-based; procedure, shortened: as §2
Chain of Cytochrome P450 2C19 (P33261 whole entry): as the sequence (P33261 whole entry) above

Cytochrome P450 3A4 = Cytochrome P450 3A4 (Homo sapiens, UniProt P08684); experiment: Inhibition of human recombinant CYP3A4 expressed in HEK293 cells using dibenzylfluorescein substrate substrate preincubated for 30 mins followed by substrate addition and measured after 60 mins by fluorescence assay relative to control; type: ADME, cell-based
Chain of Cytochrome P450 3A4 (P08684 whole entry): as the sequence (P08684 whole entry) above
Procedure, shortened: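 HEK293 cells adapted to suspension and transiently transfected with pcDNA3.1 plasmids carrying the individual CYP; 100×10^3 cells per well in triplicate. Fluorogenic substrate is then added at 5 μM and fluorescence read for 60 min.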

| SMILES | inhibition at 10 µM (CYP1A1 [1]) [%] | inhibition at 10 µM (CYP1A2) [%] | inhibition at 10 µM (CYP1B1) [%] | inhibition at 10 µM (CYP2D6) [%] | inhibition at 10 µM (CYP3A4) [%] | inhibition at 10 µM (CYP2C9) [%] | inhibition at 10 µM (CYP2C19) [%] | inhibition at 1 h, 10 µM (CYP1A1 [2]) [%] | IC50 (Cytochrome P450 1A1) [µM] | Ki (Cytochrome P450 1A1) [µM] | IC50 (Cytochrome P450 1A2) [µM] | Ki (Cytochrome P450 1A2) [µM] | IC50 (Cytochrome P450 1B1) [µM] | IC50 (Cytochrome P450 2D6) [µM] | IC50 (Cytochrome P450 2C9) [µM] | IC50 (Cytochrome P450 2C19) [µM] | IC50 (Cytochrome P450 3A4) [µM] |
| --- | --- | --- | --- | --- | --- | --- | --- | --- | --- | --- | --- | --- | --- | --- | --- | --- | --- |
| O=C1C=CC(=O)c2c(O)ccc(O)c21 [NAPHTHAZALIN] | 79 to 99 | 82 | 8 | 5 | 15 | 5 | 4 | 78 | 3.82 | 3.66 | 2.16 | 2.22 | > 10 | > 10 | > 10 | > 10 | > 10 |
| COc1ccc(-c2cc(=O)c3c(O)c(OC)c(OC)cc3o2)cc1OC | 80 | 90 | 70 | 13 | 9 | 7 | 5 | 96 | 1.38 | 1.42 | 0.9 | 0.78 | 2.5 | > 10 | > 10 | > 10 | > 10 |
| COc1ccc2c(c1OC)C(OC)N(C)c1c-2ccc2cc3c(cc12)OCO3 (centres undefined) | 90 | 7 | 10 | 11 | 6 | 4 | 3 | 80 | 3.03 | 3.25 | 8.93 | 9.16 | 7.7 | > 10 | > 10 | > 10 | > 10 |
| COc1c2ccoc2c(OCC=C(C)C)c2oc(=O)ccc12 [PHELLOPTERIN] | 87 to 97 | 96 | 98 | 20 | 12 | 3 | 5 | 90 | 0.58 | 0.62 | 0.42 | 0.38 | 0.22 | > 10 | > 10 | > 10 | > 10 |
| COc1c(C(=O)CC(=O)c2ccccc2)ccc2occc12 | 85 to 87 | 8 | 12 | 14 | 9 | 0 | 3 | 85 | 2.23 | 1.96 | 3.16 | 3.86 | 6.04 | > 10 | > 10 | > 10 | > 10 |
| COc1c2occc2c(OC)c2c(=O)cc(C)oc12 [KHELLIN] | 92 | 99 | 5 | 8 | 11 | 12 | 8 | 75 | 4.02 | 3.8 | 0.04 | 0.031 | 34.6 | > 10 | > 10 | > 10 | – |
| Nc1nccc(-c2c[nH]c3ccc(Br)cc23)n1 [MERIDIANIN C] | 50 to 52 | 55 | 7 | 5 | 10 | 3 | 2 | 41 | 9.23 | 9.48 | 8.72 | 8.78 | 0.213 | > 10 | > 10 | > 10 | > 10 |
| CC1=CC(=O)c2c(O)cccc2C1=O [PLUMBAGIN] | – | 55 | 40 | 10 | 15 | 11 | 12 | 86 | 2.77 | 2.56 | 2.46 | 2.36 | 6.15 | > 10 | > 10 | > 10 | > 10 |

From ChEMBL document CHEMBL4257453, “Identification of karanjin isolated from the Indian beech tree as a potent CYP1 enzyme inhibitor with cellular efficacy via screening of a natural product repository” (Medchemcomm, 2018)
